Experimental data pooled from the literature.
Lines come from different studies, so protocols differ.
Read-out: cell growth or viability

`Cc1onc(-c2ccccc2)c1-c1ccc(S(N)(=O)=O)cc1` gave a CC50 of over 200 µM (Huh-7; MTT; 24 h).
`Cc1ccc(S(=O)(=O)Nc2nc(N)c(-c3nc4ccccc4s3)c(-c3ccc(Cl)cc3)n2)cc1` has a CC50 of 190 µg/mL (BGM).
For `CCOP(=O)(OCC)[C@@H]1C[C@@H](n2cc(Cn3cnc4c(N)ncnc43)nn2)ON1C` (racemic), the CC50 was over 250 µM (human T-lymphocyte; 72 h).
`Cc1ccc(S(=O)(=O)Nc2nc(N)c(-c3nc4ccccc4s3)c(-c3ccc(F)cc3)n2)cc1` gave a CC50 of 190 µg/mL (BGM).
The CC50 of `C=C1CN(S(=O)(=O)c2ccc(C)cc2)CCCN(CCc2ccccc2)CCCN(S(=O)(=O)c2ccc(C)cc2)C1` is reported as over 50 µM (HEK-293T; resazurin; 72 h).
`CCOP(=O)(OCC)[C@@H]1C[C@H](n2cc(Cn3ccc(NC(C)=O)nc3=O)nn2)ON1C` (racemic) gave a CC50 of over 250 µM (human T-lymphocyte; 72 h).
For `CO[C@H]1/C=C/O[C@@]2(C)Oc3c(C)c(O)c4c(O)c(c(/C=N/N5CCN(C)CC5)c(O)c4c3C2=O)NC(=O)/C(C)=C\C=C[C@H](C)[C@H](O)[C@@H](C)[C@@H](O)[C@@H](C)[C@H](OC(C)=O)[C@@H]1C`, the CC50 was 304 µM (Huh-7; MTT; 24 h).
For `O=C(O)CCCc1cc2cc(Cl)ccc2n1S(=O)(=O)c1ccc2ncsc2c1`, the CC50 was over 40 µM (LX-2; ATP luminescence; 48 h; serum-free).
With `Cc1ccc(S(=O)(=O)Nc2ncc(-c3nc4ccccc4s3)c(N)n2)cc1` the CC50 was 200 µg/mL (BGM).
The CC50 of `CCOP(=O)(OCC)[C@@H]1C[C@H](n2cc(-c3ccccn3)nn2)ON1C` is reported as over 250 µM (human T-lymphocyte; 72 h).
`CN1CCC(NCc2cccc(-c3ccc(S(=O)(=O)NCc4ccccc4)cc3)c2)CC1` has a CC50 of 6.84 µM (Huh-7; MTT; 24 h).
The CC50 of `CCOP(=O)(OCC)[C@@H]1C[C@H](n2cc(Cn3cc(C)c(=O)[nH]c3=O)nn2)ON1C` (racemic) is reported as over 250 µM (human T-lymphocyte; 72 h).
For `Nc1nc(NS(=O)(=O)c2ccccc2)nc(-c2ccc(F)cc2)c1-c1nc2ccccc2s1`, the CC50 was 180 µg/mL (BGM).
For `COc1ccc(NC(=O)N2CCCCN3C[C@H](c4ccc(C#Cc5ccccc5)cc4)[C@@H]3C2)cc1`, the CC50 was 25 µM (HEK-293T).
The CC50 of `CCOP(=O)(OCC)[C@@H]1C[C@@H](n2cc(-c3nccn3C)nn2)ON1C` is reported as over 250 µM (human T-lymphocyte; 72 h).
With `CO[C@H]1C[C@@H](C[C@H](C)[C@H]2CC(=O)[C@@H](C)/C=C(\C)[C@H](O)[C@H](OC)C(=O)[C@@H](C)C[C@@H](C)/C=C/C=C/C=C(\C)[C@H](OC)C[C@H]3CC[C@H](C)[C@](O)(O3)C(=O)C(=O)N3CCCC[C@@H]3C(=O)O2)CC[C@@H]1OCCO` (racemic) the CC50 was 15.9 µM (Huh-7; MTT; 24 h).
With `CCOP(=O)(OCC)[C@@H]1C[C@@H](n2cc(Cn3ccc(=O)[nH]c3=O)nn2)ON1C` (racemic) the CC50 was over 250 µM (human T-lymphocyte; 72 h).
`O=C(O)c1cc(-c2ccc(Br)cc2)nc2ccc(Cl)cc12` has a CC50 of 89.7 µM (Huh-7; MTT; 24 h).
The CC50 of `O=c1oc2c(O)c(O)cc3c(=O)oc4c(O)c(O)cc1c4c23` is reported as over 5000 µM (Huh-7; MTT).
`CC(C)c1cc(Oc2c(Cl)cc(-n3nc(C#N)c(=O)[nH]c3=O)cc2Cl)n[nH]c1=O` has a CC50 of over 50 µM (LX-2; ATP luminescence; 48 h; serum-free).
For `Cc1ccc2oc(-c3cc(NC(=O)Cc4ccccc4)ccc3Cl)nc2c1`, the CC50 was over 400 µM (Huh-7; MTT; 24 h).
`COc1ccc(NC(=O)N2CCCCN3[C@H](CN(C)S(C)(=O)=O)[C@H](c4ccc(C#Cc5ccccc5)cc4)[C@@H]3C2)cc1` gave a CC50 of over 40 µM (HEK-293T).
For `CCO[C@H](COc1ccc(C(F)(F)F)cc1)CSc1ccc(OCC(=O)O)c(C)c1`, the CC50 was over 50 µM (LX-2; ATP luminescence; 48 h; serum-free).
For `CCOP(=O)(OCC)[C@@H]1C[C@H](n2cc(-c3cccc(F)c3)nn2)ON1C`, the CC50 was over 250 µM (human T-lymphocyte; 72 h).
`NCCN(C(=O)c1ccc(Cl)cc1Cl)c1ccc(OCc2ccc(Cl)cc2)cc1` gave a CC50 of 11.9 µM (Huh-7; MTT; 24 h).
`CCOP(=O)(OCC)[C@@H]1C[C@@H](n2cc(C(=O)OC)nn2)ON1C` (relative stereo) has a CC50 of over 250 µM (human T-lymphocyte; 72 h).
For `CC(C)Cn1c(=O)n(C)c(=O)c2c(-c3cncn3C)n(Cc3cccc4ccccc34)nc21`, the CC50 was over 200 µM (Huh-7; MTT; 24 h).
